# Assay results pooled from the literature.
# Target: Myosin light chain kinase 2, skeletal/cardiac muscle (MYLK2, Homo sapiens, UniProt Q9H1R3)
Structure (SMILES),assay,setting,quantity,value
C[C@H](c1ccnc(Nc2nc3ccc(-c4cc(N(C)C)ncn4)cc3[nH]2)c1)N1CCN(C(=O)CC(F)(F)F)CC1,"cell-free assay, competition with immobilised ligand",0.1 µM,remaining binding,92%
Cc1ccc(C(=O)Nc2ccc(CN3CCN(C)CC3)c(C(F)(F)F)c2)cc1C#Cc1cnc2cccnn12,"enzyme activity, inhibitor",23.5 nM,remaining activity,100%
COc1cc2ncnc(Nc3ccc(Oc4ccccc4)c(C)c3C)c2cc1OC,"enzyme activity, inhibitor",1 µM,inhibition,-5%
N#CCCc1ccc2c(c1)-c1[nH]c3ccc([N+](=O)[O-])cc3c1CC(=O)N2,cell-free assay,0.5 µM,remaining signal,93.9%
CC(C)(O)[C@H]1CC[C@H](Nc2ccc3ncc(-c4cccc(C(F)(F)F)c4)n3n2)CC1,"enzyme activity, inhibitor",1 µM,remaining activity,96.7%
O=C1Nc2ccc(Cl)cc2C1=Cc1cc(Cl)c(O)c(Cl)c1,cell-free assay,0.5 µM,remaining signal,71.5%
Cc1nc(Cc2cccc(C(F)(F)F)c2)sc1-c1ccc(C(N)=O)nc1,"cell-free assay, competition with immobilised ligand",1 µM,remaining binding,77%
Cc1cc(NC(=O)c2cccc3cc(-c4cccc5[nH]nc(N)c45)ccc23)ccc1F,"enzyme activity, inhibitor",0.1 µM,activity vs control,97%
Clc1ccc(Nc2nnc(Cc3ccncc3)c3ccccc23)cc1,cell-free assay,0.5 µM,remaining signal,103%
Cc1sc(C(=O)NC2COC2)cc1-n1cc(NC(=O)Nc2c(F)cccc2Cl)cn1,"enzyme activity, inhibitor",10 µM,remaining activity,78.7%
CS(=O)(=O)NCC[C@H](NC(=O)c1cncc2c1cnn2-c1ccc(F)cc1)c1ccnc(S(C)(=O)=O)c1,"cell-free assay, competition with immobilised ligand",1 µM,remaining binding,93%
O=C1NC(=O)c2cc(Nc3ccc(F)cc3)c(Nc3ccc(F)cc3)cc21,cell-free assay,0.5 µM,remaining signal,98.7%
Nc1ncnc2occ(-c3ccc(NC(=O)Nc4cc(C(F)(F)F)ccc4F)cc3)c12,"enzyme activity, inhibitor",20 µM,remaining activity,1.4%
CNC(=O)c1cc(Oc2ccc(NC(=O)Nc3ccc(Cl)c(C(F)(F)F)c3)cc2)ccn1,"enzyme activity, inhibitor",0.3 µM,inhibition,4%
CC(C)(C)c1nc2c(s1)c1nc(N)ncc1c1ccc(NS(=O)(=O)c3c(F)cccc3F)c(F)c12,"enzyme activity, inhibitor, radiometric",1 µM,remaining activity,113%
CN(C)C(=O)Cn1cc(-c2nc([C@@](C)(c3ccc(-c4cnc(N)nc4)cc3)C3CC3)no2)cn1,"cell-free assay, competition with immobilised ligand",1 µM,remaining binding,100%
CCN(CC)CCNC(=O)c1c(C)[nH]c(/C=C2\C(=O)Nc3ccc(F)cc32)c1C,"enzyme activity, inhibitor",10 µM,inhibition,92%
COc1cc(Cl)c(C(=O)N[C@@H](CN[C@H]2CC[C@@H](N)CC2)Cc2ccc(C#N)cc2)cc1-c1ccc(CN[C@H](C)c2ccc(C)cc2)o1,"enzyme activity, inhibitor",1 µM,remaining activity,99%
COc1cccc(CNC(=O)c2nc3scc(COCc4ccc(C(=O)O)cc4)c3c(=O)[nH]2)c1,"cell-free assay, competition with immobilised ligand",1 µM,remaining binding,100%
